This passage reports MIC results from ChEMBL document CHEMBL4028901, “Novel Antitubercular 6-Dialkylaminopyrimidine Carboxamides from Phenotypic Whole-Cell High Throughput Screening of a SoftFocus Library: Structure-Activity Relationship and Target Identification Studies” (J Med Chem, 2017).

Values after ≈ are worked out from the molar mass of the structure shown.

In the assay the test system is Mycobacterium tuberculosis. The experiment in a line: Antibacterial activity against Mycobacterium bovis BCG grown in 7H9 medium after 6 days by resazurin-based fluorescent method. It counts as functional. To be noted: variant bovis BCG, 144 h. In short, it runs like this: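 M. bovis BCG at 10⁵ CFU/ml in 7H9 with 0.025% tyloxapol and 2% glucose. Compounds tested as 10 two-fold dilutions from 50 μM. Incubated 6 days at 37 °C, then resazurin added for a further 48 h. Endpoint fluorescence read at excitation 530 nm, emission 590 nm.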

`CN1CCN(c2ccc(NC(=O)c3cc(N(CCCN)Cc4ccccc4)ncn3)cc2)CC1` came in with an MIC of 18.6 µM (≈ 8.55 µg/mL).
